Measurements of several laboratories.
Compare with care: the assays were run in different laboratories. In brackets after ≈: the same amount, converted by molar mass.
Organism: Pseudomonas aeruginosa

| Structure (SMILES) | test | system | conditions | measurement | value |
| --- | --- | --- | --- | --- | --- |
| COc1cc(Cc2cnc(N)nc2N)cc(OC)c1OC | microbial growth, broth dilution | ATCC27853 | – | MIC | 8 µg/mL (≈ 27.6 µM) |
| COc1cc(C#CC(=O)C2CCCCC2)ccc1O | microbial growth, absorbance | – | 100 µM, 24 h | activity vs control | 80% |
| Cc1[nH]c(C(=O)Nc2ccc(C(=O)NCc3n[nH]c(=O)o3)cc2N2CCNCC2)c(Cl)c1Cl.Cl | microbial growth, broth dilution | ATCC27853 | – | MIC | > 32 µg/mL |
| CC1CCC(C(C)C)C(OC(=O)C=Cc2ccc(O)c(O)c2)C1 (stereo not drawn) | microbial growth, broth dilution | ATCC27853 | – | MIC | 2 µg/mL (≈ 6.28 µM) |
| C[C@H]1COc2c(N3CCN(C)CC3)c(F)cc3c(=O)c(C(=O)O)cn1c23 | microbial killing | ATCC47085 | – | MBC | 7.81 µg/mL (≈ 21.6 µM) |
| CC(C)(C)OC(=O)N1CCN(c2cc(C(=O)NCC(=O)O)ccc2NC(=O)c2cc(Br)c(Br)[nH]2)CC1 | microbial growth, broth dilution | ATCC27853 | – | MIC | > 32 µg/mL |
| COc1cccc(C(=O)C#Cc2ccc(O)c(OC)c2)c1 | microbial growth, absorbance | – | 10 µM, 24 h | activity vs control | 87% |
| CC(C)(O/N=C(\C(=O)N[C@@H]1C(=O)N2C(C(=O)[O-])=C(C[n+]3ccccc3)CS[C@H]12)c1csc(N)n1)C(=O)O | microbial growth, disc diffusion | – | 2000 µg/mL, 24 h | inhibition zone | 9.5 mm |
| Cc1[nH]c(C(=O)Nc2ccc(-c3n[nH]c(=O)o3)cc2N2CCC[C@H](N)C2)c(Cl)c1Cl.Cl | microbial growth, broth dilution | ATCC27853 | – | MIC | 16 µg/mL |
| COc1cc(C=Nc2cccc(O)c2)ccc1O | microbial growth, disc diffusion | – | 2000 µg/mL, 24 h | inhibition zone | 14.5 mm |
| Cl.O=C(O)CNC(=O)c1ccc(NC(=O)c2cc(Br)c(Br)[nH]2)c(N2CCNCC2)c1 | microbial growth, broth dilution | ATCC27853 | – | MIC | > 32 µg/mL |
| COc1cc(C#CC(O)CC(C)C)ccc1O (stereo not drawn) | microbial growth, absorbance | – | 100 µM, 24 h | activity vs control | 93% |
| Nc1ccccc1OC(=O)C=Cc1ccc(O)c(O)c1 | microbial growth, broth dilution | ATCC27853 | – | MIC | 32 µg/mL (≈ 118 µM) |
| CC(C)(O/N=C(\C(=O)N[C@@H]1C(=O)N2C(C(=O)[O-])=C(C[n+]3ccccc3)CS[C@H]12)c1csc(N)n1)C(=O)O | microbial growth, broth dilution | ATCC27853 | 20 h | MIC | 1 µg/mL (≈ 1.83 µM) |
| O=C(C=Cc1ccc(O)c(O)c1)OCCc1ccccc1 | microbial growth, broth dilution | ATCC27853 | – | MIC | 64 µg/mL (≈ 225 µM) |
| COc1cc(C#CC(O)c2ccccc2)ccc1O (stereo not drawn) | microbial growth, absorbance | – | 100 µM, 24 h | activity vs control | 82% |
| COc1cc(C=Nc2ccc([N+](=O)[O-])cc2)ccc1O | microbial growth, disc diffusion | – | 2000 µg/mL, 24 h | inhibition zone | 14.2 mm |
| Cc1[nH]c(C(=O)Nc2ccc(C(=O)NCC(=O)O)cc2N2CC[C@H](N)C2)c(Cl)c1Cl.Cl | microbial growth, broth dilution | ATCC27853 | – | MIC | > 32 µg/mL |
| COc1cc(C#CC(=O)c2cccc(C)c2)ccc1O | microbial growth, absorbance | – | 10 µM, 24 h | activity vs control | 98% |
| O=C(C=Cc1ccc(O)c(O)c1)Oc1ccccc1 | microbial growth, broth dilution | ATCC27853 | – | MIC | 8 µg/mL (≈ 31.2 µM) |
| CC(C)(C)OC(=O)N[C@H]1CCN(c2cc(C(=O)NCC(=O)O)ccc2NC(=O)c2cc(Br)c(Br)[nH]2)C1 | microbial growth, broth dilution | ATCC27853 | – | MIC | > 32 µg/mL |
| COc1cc(C#CC(=O)c2ccccc2Cl)ccc1O | microbial growth, absorbance | – | 10 µM, 24 h | activity vs control | 98% |
| Cc1[nH]c(C(=O)Nc2ccc(C(=O)NCC(=O)O)cc2N2CC[C@H](NC(=O)OC(C)(C)C)C2)c(Cl)c1Cl | microbial growth, broth dilution | ATCC27853 | – | MIC | > 32 µg/mL |
| COc1cc(-c2[nH]nnc2C(=O)c2ccccc2)ccc1O | microbial growth, absorbance | – | 10 µM, 24 h | activity vs control | 95% |
| COc1cc(C=Nc2ccccc2Br)ccc1O | microbial growth, disc diffusion | – | 2000 µg/mL, 24 h | inhibition zone | 14.2 mm |
| COc1cccc(C(O)C#Cc2ccc(O)c(OC)c2)c1 (stereo not drawn) | microbial growth, absorbance | – | 10 µM, 24 h | activity vs control | 96% |
| Cl.N[C@H]1CCN(c2cc(C(=O)NCC(=O)O)ccc2NC(=O)c2cc(Br)c(Br)[nH]2)C1 | microbial growth, broth dilution | ATCC27853 | – | MIC | > 32 µg/mL |
